Diaph act CS = activates diaphorase or chemically reduces, flagging diaphorase assay artifacts; Diaphorase/resazurin coupled assay, resorufin fluorescence, 16 min; active compounds read high; 1 = vehicle wells, 0 = NADH-free wells; activation factor at 20 µM; actives 0.005% (n = 190,000); AID 1229;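 active = diaphorase activity raised at least twofold by the compound at 20 µM; inactive = activation factor below 2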
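Material: Purified diaphorase enzyme from Clostridium kluyveri | Buffer or medium: 50 mM HEPES pH 7.4 with 4.542 mM MgCl2, 0.005% Tween 20 | Times: 16 min enzyme reaction, ambient temperature | Signal: Red resorufin fluorescence at 544/590 nm excitation/emission | Measure: Increased resorufin signal from activators or reducing compounds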
Diaph inh CS = diaphorase inhibition or chemical oxidation counter-screen | diaphorase resazurin-to-resorufin fluorescence, NADH, 16 min; bacterial (C. kluyveri) enzyme, not human | inhibition, % at 20 µM | actives 0.69% (n = 190,000) | AID 1217;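 active = primary screen inhibition at 20 µM above a set limit, cut at about 50% in these data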
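Assay system – diaphorase enzyme from Clostridium kluyveri · Amount – diaphorase 0.14 U/mL (working solution) · Times – reaction incubation of 16 min at room temperature · Controls – No-NADH positive control and DMSO neutral control · Signal – resorufin fluorescence 544/590 nm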
ABCG2 inh = human ABCG2 inhibition, ABCB1 as counter-screen. actives 0.1% (n = 190,000). IgMXP3 cells, JC-1 efflux, flow cytometry. inhibition, % at 6.6 µM. AID 1325;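 active = inhibition above 80%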
Target sequence (Q9UNQ0 whole entry, looked up): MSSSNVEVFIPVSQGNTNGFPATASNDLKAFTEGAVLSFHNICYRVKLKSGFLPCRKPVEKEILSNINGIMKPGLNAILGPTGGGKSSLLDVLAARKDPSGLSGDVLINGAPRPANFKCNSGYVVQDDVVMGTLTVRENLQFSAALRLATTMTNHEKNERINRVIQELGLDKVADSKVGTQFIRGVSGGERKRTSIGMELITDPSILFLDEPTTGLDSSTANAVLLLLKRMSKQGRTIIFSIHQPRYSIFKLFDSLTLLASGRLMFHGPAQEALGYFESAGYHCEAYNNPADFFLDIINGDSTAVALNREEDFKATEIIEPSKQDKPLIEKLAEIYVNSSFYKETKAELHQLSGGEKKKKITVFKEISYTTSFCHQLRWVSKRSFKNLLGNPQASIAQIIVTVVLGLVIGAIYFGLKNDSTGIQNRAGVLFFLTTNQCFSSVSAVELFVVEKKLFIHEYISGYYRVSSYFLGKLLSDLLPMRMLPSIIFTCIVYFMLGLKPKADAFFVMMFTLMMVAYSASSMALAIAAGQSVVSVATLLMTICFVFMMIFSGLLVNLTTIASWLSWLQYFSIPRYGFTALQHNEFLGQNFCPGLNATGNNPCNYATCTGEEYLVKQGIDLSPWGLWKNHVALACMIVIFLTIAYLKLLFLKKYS
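Assay system – ABCG2 IgMXP3 and barcoded ABCB1 CCRF-Adr cell mix · Input – 3 million cells/mL in well · Reagent – JC-1 fluorescent substrate · Compound – single test compound dose, 6.6 µM final · Timing – 10 min exposure at 25 °C with rotation, no wash · Detection – flow cytometry of retained JC-1 fluorescence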
ABCB1 block = blocks JC-1 efflux by human ABCB1 transporter; P08183; inhibition, % at 6.6 µM; AID 1326; actives 0.067% (n = 190,000); CCRF-Adr cells, flow cytometry; in the data active = inhibition above about 40%;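 also: higher value means more JC-1 retained so stronger ABCB1 efflux block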
HMGR II inh = E. faecalis class II HMG-CoA reductase inhibition. actives 0.41% (n = 190,000). purified E. faecalis HMGR, NADPH absorbance 340 nm kinetic. inhibition, % at 10 µM;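 active = inhibition above a set limit, the median over all tested compounds plus 3 SD, cut at about 9.5% in these data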;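 also: enzyme runs in reverse so mevalonate oxidation gives rising NADPH absorbance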
NCF1 inh = p47phox (human) inhibition | P14598 | AID 1274 | p47phox/p22phox peptide binding, fluorescence polarization, 2 h | inhibition, % at 24.7 µM | actives 0.53% (n = 220,000);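 active = inhibition above about 30%, limit read from the data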
Of the large screens only hits and unclear results are named; the others gave an inactive call. Rows were chosen to be rich in hits. Some 1.6% of all compounds tested hit in one or more screens of this group.

O=[N+]([O-])c1ccc(N2CCCCC2)c(-c2nn[nH]n2)c1	HMGR II inh 14
Cn1c(/N=C/c2c(O)ccc3ccccc23)nc2ccccc21	Diaph inh CS 77.3
Cc1ccc(/C=N/NC(=O)CCCOc2ccc(Cl)cc2Cl)cc1	none
CCOC(=O)CNC(=O)C1CCCc2c1[nH]c1ccc(Cl)cc21 (stereo unspecified)	none
Cc1noc(C)c1CSc1ccc(Br)cc1	none
NNC(=O)c1cc(O)c(O)c(O)c1	Diaph inh CS 65
COc1ccc(NC(=O)CCC(=O)c2cccs2)cc1S(=O)(=O)Nc1ccc(Cl)cc1	Diaph inh CS 50
O=C(O)C1CC=CCC1C(=O)N1CCCC1 (stereo unspecified)	none
O=C(Nc1ccccc1N1CCOCC1)c1cccnc1	HMGR II inh 10.1
C#CCNC(=O)C1=C[C@@H](c2ccccc2)C[C@@H](OCc2ccc(CO)cc2)O1	Diaph inh CS 56
Cc1c(/C=N\NC(=O)c2ccc(F)cc2)cnn1C	none
O=C(O)c1ccccc1CSc1nc2ccccc2n1Cc1ccccc1C(=O)O	HMGR II inh 11
CCOC(=O)C(=CNc1ccc(N2CCOCC2)cc1)C(=O)OCC	none (no result: Diaph act CS, Diaph inh CS, ABCG2 inh, ABCB1 block, HMGR II inh)
COCCN1Cc2cccc(C(=O)Nc3c(C)cc(C)cc3C)c2C1=O	none
Cc1ccc(C(=O)ONc2ccc(N=NC(=O)c3ccccc3O)cc2)cc1	Diaph inh CS 54
NC(=O)C1=C[C@@H](c2ccc(C(F)(F)F)cc2)C[C@@H](OCc2ccc(CO)cc2)O1	Diaph inh CS 52
COc1ccc(C2c3c(ncn(CCCO)c3=N)Oc3ccc4ccccc4c32)cc1 (stereo unspecified)	none (no result: Diaph act CS, Diaph inh CS, ABCG2 inh, ABCB1 block, HMGR II inh)
CC1(C)N([O-])C2=C(c3ccccc3C2=O)[N+](=O)C1(C)C	Diaph inh CS 67
O=[N+]([O-])c1ccccc1C1Nc2cccc3cccc(c23)N1	Diaph inh CS 56.9
CC(C)(C)C(=O)Nc1ccc(C(=O)OC2CCCCC2)cc1	none
COc1ccc(C2NC(=O)NC3=C2CCc2ccccc23)cc1 (stereo unspecified)	Diaph inh CS 74
Cc1ccc(C(=O)Nc2cccnc2)cc1S(=O)(=O)N1CCCCC1	none
Cc1cc(C)c2c(N)c(-c3nc4ccccc4[nH]3)sc2n1	none
Cc1ccc(C(=O)NC(=S)NNC(=O)CC#N)cc1	Diaph inh CS 57.4
Cn1nnc2cc(C(=O)Nc3ccc4ccccc4c3)ccc21	HMGR II inh 12.9
CSC(=NCc1cccnc1)NS(=O)(=O)c1cccs1	Diaph inh CS 74
CC1(C)CC(=O)N(Cc2ccccc2)C(=O)C1	none
O=C(CSc1n[nH]c(-c2ccccc2)n1)Nc1ncc(Br)cc1Br	Diaph inh CS 59
CCCCCCNC(=O)N[C@H](C(=O)NCCC[C@H]1CN2C(=NC[C@H]2C)N1CCC(c1ccccc1)c1ccccc1)C(C)O (stereo partly specified)	NCF1 inh 87 (no result: Diaph act CS, Diaph inh CS, ABCG2 inh, ABCB1 block, HMGR II inh)
CC(C)N(C(=O)CSc1nnc(-c2cc3ccccc3cc2O)n1Cc1ccco1)C(C)C	none
CCC(=O)Nc1sc(C(=O)Nc2ccccc2F)c(C)c1C(=O)OC	none (no result: Diaph act CS, Diaph inh CS)
CN(C)c1nc(C(=O)NN)nc(N(C)C)n1	none
CC1CCN(c2cc(N)c(Cl)cc2[N+](=O)[O-])CC1	HMGR II inh 16
O=C(C1CC1)N1CCCC(c2ccc(Cl)cc2)=N1	HMGR II inh 10
S=c1nc(-c2ccccc2)[nH]n1-c1ccccc1	none
Cc1c2ccccc2nc2c(F)c(NCCO)c(F)c(F)c12	Diaph inh CS 53.1
CCOC(=O)c1c(CSc2nc(C)cc(C)c2C#N)n(C)c2cc(Br)c(OC(C)=O)cc12	none
CCN(CC)c1ccc(NC2=C(Cl)C(=O)c3ccccc3C2=O)cc1	NCF1 inh 34.8
COC(=O)c1cc(Br)c(=O)n(-c2ccc(F)cc2)c1	NCF1 inh 31
Cc1ccc(C2C(C#N)=C(N)Oc3c2sc2ccccc32)o1 (stereo unspecified)	Diaph inh CS 55.2
Cc1ccc(Oc2nnc(-c3ccccc3)c3ccccc23)cc1	none
CCOC(=O)Cn1c(=NC(=O)CC)sc2c(C)cc(C)cc21	none (no result: Diaph act CS, Diaph inh CS, ABCG2 inh, ABCB1 block, HMGR II inh)
CC(C(=O)c1ccccc1)n1c(N2CCOCC2)nc2c1c(=O)n(C)c(=O)n2C (stereo unspecified)	NCF1 inh 54.8
CCOC(=O)CNC=C(C(=O)OCC)C(=O)OCC	none
CCOC(=O)Cn1c(=O)oc2cc(S(=O)(=O)NCCc3ccc(OCC)c(OCC)c3)ccc21	NCF1 inh 103
O=C(Nc1ccc(N2CCOCC2)c(Cl)c1)c1cccnc1	none
Cc1cccc(-n2cnc3sc(C)c(C)c3c2=O)c1	none (no result: Diaph act CS, Diaph inh CS, ABCG2 inh, ABCB1 block, HMGR II inh)
COc1ccc(OC)c(C2C(C(=O)c3ccccc3)=C(C)Nc3nc4ccccc4n32)c1 (stereo unspecified)	none
CCCCNC(=O)c1nn(-c2ccccc2OC)c(=O)c2ccccc12	none
CCOC(=O)c1[nH]c(C)c(C(=O)Nc2ccccc2F)c1C	none
Cc1ccc(S(=O)(=O)N2CCC(=O)N(C(COC(=O)Nc3ccccc3)Cc3ccccc3)CC2)cc1 (stereo unspecified)	none
CCOC(=O)c1nnn(-c2ccc(OC)cc2)c1N	HMGR II inh 15.5
O=C1ON=C(c2ccccc2)/C1=C/c1ccco1	none
O=C(CCCOc1ccc(Cl)cc1Cl)N/N=C/c1ccccc1	NCF1 inh 51
CCNC(=S)N/N=C1\C(=O)c2cccc3cccc1c23	none
Cc1ccc(S(=O)(=O)Nc2cc(=O)[nH]c3c2CCC3)cc1	none (no result: Diaph act CS, Diaph inh CS, ABCG2 inh, ABCB1 block, HMGR II inh)
O=C(CCc1ccc(S(=O)(=O)N2CCOCC2)cc1)N/N=C/c1ccc(O)c(O)c1O	Diaph inh CS 70.9
CC(C)OCCCNC(=O)Cn1ncc2c(=O)oc3ccccc3c21	none
Oc1ccc(CN2CCN(Cc3ccccc3)CC2)c2cccnc12	none (no result: Diaph act CS, Diaph inh CS)
CCN(CC)CCOc1ccc(/C(=C(/Cl)c2ccccc2)c2ccccc2)cc1	NCF1 inh 51
COC(=O)c1ccc(NC(=O)Nc2ccccc2F)cc1	HMGR II inh 16.9
COc1ccccc1-n1c(C)nc2cc(C(=O)O)ccc21	NCF1 inh 39.3

Source: PubChem (several laboratories)
